Drawing on the array DNA melting data of Ke et al. (doi:10.1101/2024.01.08.574731), this text covers Tm and folding enthalpy for 36 sequences.

A short description of data set [1]: melting temperature; fluorescence melt of hairpins on a sequencing array, two-state fit, raised by 9.35 °C to match UV melts. Conditions: sodium 0.088 M. In outline: (§1)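 Melting temperature and folding enthalpy were obtained by bootstrapped two-state fitting. Fits used Cy3 fluorescence of library hairpins with annealed Cy3 and quencher oligos on a sequenced MiSeq flow cell, imaged in 50 mM Na-HEPES pH 8.0, 25 mM NaCl in 2.5 °C steps up to 60 °C and normalised to pre-quench Cy3 and control constructs. Four replicates were combined by inverse-variance weighting, and fitted temperatures were raised by 9.35 °C to match UV melts.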

Data set [2] in a line: folding enthalpy; higher = less favourable; fluorescence melt of hairpins on a sequencing array, two-state fit. Conditions: sodium 0.088 M. In outline: as §1

In the case of GTGACGTCGAAAGACCAC (((..(((....)))))), the Tm in data set [1] was 40.3 °C. For the same sequence, the folding enthalpy in data set [2] was -13.6 kcal/mol.
In the same order, the values of GTGACTGGAAACAGCCAC (((.(((....))).))) are 47.9 °C and -41.7 kcal/mol.
With GTGACTGGAAACAGTTAC ((.((((....)))).)), the Tm in data set [1] was 45.5 °C. Also, the folding enthalpy in data set [2] is -29.2 kcal/mol.
On the same counts, the results for GTGACTGGAAACAGTTGC (..((((....))))..) are 39.3 °C and -22.9 kcal/mol.
For GTGAGAACGAAAGTTCAC (((..(((....)))))), in data set [1], the Tm was 43.9 °C. Besides, the folding enthalpy in data set [2] is -18 kcal/mol.
In the same order, the values of GTGAGACGAAAGTCACAC (((.(((....))).))) are 55.4 °C and -31.3 kcal/mol.
In the same order, the values of GTGAGAGCGAAAGCTCAC (((..(((....)))))) are 48.6 °C and -14.5 kcal/mol.
Regarding GTGAGCACGAAAGTGCAC (((..(((....)))))), the Tm in data set [1] worked out at 60.1 °C. Besides, the folding enthalpy in data set [2] is -8.71 kcal/mol.
On the same counts, the results for GTGAGCGAAAGCTACAC ((((((....))).))) are 49.1 °C and -16.1 kcal/mol.
In the same order, the values of GTGAGGAAACTCAC (((((....))))) are 51.9 °C and -24.5 kcal/mol.
In the same order, the values of GTGAGGCGAAAGCCCCAC (((.(((....))).))) are 53.8 °C and -22.8 kcal/mol.
For GTGAGTGAAAACTCAC ((((((....)))))), the Tm in data set [1] was found to be 59.1 °C. Moreover, the folding enthalpy in data set [2] is -37.7 kcal/mol.
Take GTGAGTGGAAACATTCGC (.((.((....)).)).): the Tm in data set [1] stood at 33.4 °C. Further, the folding enthalpy in data set [2] is -16.4 kcal/mol.
In the same order, the values of GTGATACGAAAGTACCAC (((.(((....))).))) are 45.6 °C and -32.7 kcal/mol.
In the same order, the values of GTGATAGGAAACTATCGC (.(((((....))))).) are 46.3 °C and -38.2 kcal/mol.
On the same counts, the results for GTGATCGAAAGATACAC ((((((....))).))) are 35.8 °C and -22.1 kcal/mol.
For GTGATCGAAAGATCAC ((((((....)))))), in data set [1], the Tm worked out at 67.4 °C. For the same sequence, the folding enthalpy in data set [2] was -37.1 kcal/mol.
On the same counts, the results for GTGATCGAAAGATCTCAC ((((((....)))..))) are 39.1 °C and -11.4 kcal/mol.
In the same order, the values of GTGATCGAAAGATTACAC ((((((....)))..))) are 38.5 °C and -20 kcal/mol.
In the same order, the values of GTGATCGGAAACGATTGC (..((((....))))..) are 40.5 °C and -22.1 kcal/mol.
GTGATGGGAAACCATCGC (.(((((....))))).): the Tm in data set [1] was determined as 55.1 °C. Also, in data set [2], the folding enthalpy is -23.7 kcal/mol.
In the same order, the values of GTGATGGGAAACCGTCAC ((((.((....)).)))) are 52.9 °C and -50.2 kcal/mol.
Regarding GTGATTCGAAAGAAACAC (((.(((....))).))), the Tm in data set [1] came out at 46.5 °C. The folding enthalpy in data set [2] is -30 kcal/mol.
In the same order, the values of GTGATTGGAAACAATTAC ((.((((....)))).)) are 37.5 °C and -32.3 kcal/mol.
On the same counts, the results for GTGCACCGAAAGGTCAC (((.(((....)))))) are 52.5 °C and -26.3 kcal/mol.
On to GTGCACGAAAGTGACCAC ((((((....)))..))), for which, in data set [1], the Tm came to 41.3 °C. Besides, the folding enthalpy in data set [2] is -12.7 kcal/mol.
In the case of GTGCACGAAAGTGGACAC ((((((....)))..))), in data set [1], the Tm worked out at 52.6 °C. Moreover, the folding enthalpy in data set [2] is -15.2 kcal/mol.
Regarding GTGCACGAAAGTGGCAC ((((((....))).))), the Tm in data set [1] is 59.4 °C. The folding enthalpy in data set [2] is -25.1 kcal/mol.
Turning to GTGCACGAAAGTGTCCAC ((((((....)))..))), the Tm in data set [1] was 34.8 °C. Besides, the folding enthalpy in data set [2] was -10.8 kcal/mol.
In the same order, the values of GTGCACGCGAAAGCGCAC (((..(((....)))))) are 56.3 °C and -15.4 kcal/mol.
On the same counts, the results for GTGCACGGAAACGCACAC (((..((....))..))) are 38.5 °C and -19.9 kcal/mol.
On the same counts, the results for GTGCAGCGAAAGCTTCAC (((.(((....))).))) are 51.6 °C and -27.6 kcal/mol.
For the sequence GTGCATGGAAACATACAC (((.(((....))).))), the Tm in data set [1] turned out to be 39.3 °C. Further, the folding enthalpy in data set [2] is -35 kcal/mol.
On the same counts, the results for GTGCCATCGAAAGATCAC (((..(((....)))))) are 38.4 °C and -5.32 kcal/mol.
In the case of GTGCCCACGAAAGTGCAC (((..(((....)))))), in data set [1], the Tm is 44.9 °C. Also, in data set [2], the folding enthalpy was -15.5 kcal/mol.
In the same order, the values of GTGCCCGAAAGGGAACAC ((((((....)))..))) are 52.5 °C and -15.2 kcal/mol.
